The nature of data set [1]: folding enthalpy; higher = less favourable; fluorescence melt of hairpins on a sequencing array, two-state fit. The note with it: sodium 0.088 M. A digest of the protocol:
(§1)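 Folding enthalpy and melting temperature come from bootstrapped two-state fits to Cy3 fluorescence of library hairpins carrying annealed Cy3 and quencher oligos on a sequenced MiSeq flow cell. Imaging was done in 50 mM Na-HEPES pH 8.0, 25 mM NaCl, stepping by 2.5 °C up to 60 °C, and signals were normalised to pre-quench Cy3 and to control constructs. Results of four replicates were combined by inverse variance, and fitted temperatures were raised by 9.35 °C to match UV melts.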

The nature of data set [2]: melting temperature; fluorescence melt of hairpins on a sequencing array, two-state fit, raised by 9.35 °C to match UV melts. The note with it: sodium 0.088 M. Summed up: as §1

Turning to GGTGGCGCGAAAGCGACC (((..(((....)))))), the folding enthalpy in data set [1] is -9.77 kcal/mol. Also, the Tm in data set [2] amounted to 52.8 °C.

In the case of GGTGGCGGAAACACCACC (((((.(....).))))), in data set [1], the folding enthalpy was -42.3 kcal/mol. Also, the Tm in data set [2] amounted to 53.8 °C.

Consider GGTGGGCGAAAGCCTACC (((.(((....))).))), for which the folding enthalpy in data set [1] is -22.3 kcal/mol. Also, the Tm in data set [2] turned out to be 65.6 °C.

Consider GGTGGGGAAACCCACC ((((((....)))))), for which, in data set [1], the folding enthalpy is -42.9 kcal/mol. Besides, the Tm in data set [2] is 68.1 °C.

For the sequence GGTGGGGGAAACCCCGCC ((.((((....)))).)), the folding enthalpy in data set [1] was -27.5 kcal/mol. For the same sequence, the Tm in data set [2] was determined as 61.4 °C.

GGTGGGGGAAACCCCGTC (..((((....))))..): the folding enthalpy in data set [1] is -12 kcal/mol. Besides, in data set [2], the Tm stood at 38.2 °C.

Regarding GGTGGGGGAAACTCCGCC ((.((.(....).)).)), the folding enthalpy in data set [1] was -26.4 kcal/mol. For the same sequence, in data set [2], the Tm was 49.6 °C.

With GGTGGTGGAAACGTCACC ((((..(....)..)))), the folding enthalpy in data set [1] is -23.4 kcal/mol. Further, the Tm in data set [2] is 44.5 °C.

GGTGTACGAAAGTAACC (((.(((....)))))): the folding enthalpy in data set [1] is -24.5 kcal/mol. For the same sequence, the Tm in data set [2] was 47.8 °C.

As for GGTGTAGGAAACTGTACC (((..((....))..))), in data set [1], the folding enthalpy was -19.3 kcal/mol. For the same sequence, the Tm in data set [2] was 29.6 °C.

Turning to GGTGTATCGAAAGATACC (((..(((....)))))), in data set [1], the folding enthalpy is -14.7 kcal/mol. Moreover, the Tm in data set [2] is 43.3 °C.

As to GGTGTCCCGAAAGGGACC (((..(((....)))))), the folding enthalpy in data set [1] is -9.51 kcal/mol. The Tm in data set [2] is 49.5 °C.

With GGTGTCGAAAGACATACC ((((((....)))..))), in data set [1], the folding enthalpy was -13.9 kcal/mol. In addition, in data set [2], the Tm worked out at 43.5 °C.

As to GGTGTCGAAAGACCAACC ((((((....)))..))), the folding enthalpy in data set [1] is -15.3 kcal/mol. The Tm in data set [2] was found to be 37.5 °C.

With GGTGTCGAAAGACCTACC ((((((....)))..))), the folding enthalpy in data set [1] was -16.1 kcal/mol. In addition, the Tm in data set [2] worked out at 33.8 °C.

Consider GGTGTCGAAAGACGGACC ((((((....)))..))), for which the folding enthalpy in data set [1] is -16.6 kcal/mol. Besides, the Tm in data set [2] amounted to 40.3 °C.

As for GGTGTCGGAAACGACATC (.(((((....))))).), in data set [1], the folding enthalpy was -26.8 kcal/mol. The Tm in data set [2] amounted to 54 °C.

With GGTGTGAAAACACC (((((....))))), the folding enthalpy in data set [1] was -30.9 kcal/mol. Further, the Tm in data set [2] turned out to be 57.3 °C.

Consider GGTGTGCGAAAGCAAACC (((.(((....))).))), for which, in data set [1], the folding enthalpy was -35.5 kcal/mol. In addition, the Tm in data set [2] is 56 °C.

In the case of GGTGTGCGAAAGCATACC (((.(((....))).))), the folding enthalpy in data set [1] is -38.4 kcal/mol. Further, the Tm in data set [2] turned out to be 63.6 °C.

Consider GGTGTGTCGAAAGACACC (((..(((....)))))), for which the folding enthalpy in data set [1] is -10.2 kcal/mol. Moreover, the Tm in data set [2] was determined as 47.8 °C.

On to GGTGTTGGAAACAACGCC ((.((((....)))).)), for which the folding enthalpy in data set [1] was -36.1 kcal/mol. In addition, the Tm in data set [2] worked out at 57.3 °C.

Turning to GGTGTTGGAAACAATGCC ((..(((....)))..)), the folding enthalpy in data set [1] was -21 kcal/mol. In addition, the Tm in data set [2] amounted to 41.8 °C.

For the sequence GGTTAACGAAAGTTACC (((.(((....)))))), the folding enthalpy in data set [1] was -21.9 kcal/mol. Also, the Tm in data set [2] came out at 43.9 °C.

With GGTTAACGAAAGTTCACC (((.(((....))).))), the folding enthalpy in data set [1] is -31.3 kcal/mol. Besides, in data set [2], the Tm stood at 43 °C.

As to GGTTAAGAAATTAACC ((((((....)))))), the folding enthalpy in data set [1] was -23.8 kcal/mol. In addition, in data set [2], the Tm came to 43.5 °C.

As for GGTTAAGGAAACTTAACC (((((((....))))))), the folding enthalpy in data set [1] was -38.5 kcal/mol. Besides, the Tm in data set [2] is 52.7 °C.

Regarding GGTTACCGAAAGGTTACC (((.(((....))).))), the folding enthalpy in data set [1] was -30.3 kcal/mol. In data set [2], the Tm amounted to 52.6 °C.

For the sequence GGTTACGAAAGTAATACC ((((((....)))..))), the folding enthalpy in data set [1] was -14.9 kcal/mol. The Tm in data set [2] worked out at 33.5 °C.

For the sequence GGTTACGAAAGTATGACC ((((((....)))..))), the folding enthalpy in data set [1] is -15.1 kcal/mol. Also, in data set [2], the Tm came out at 30.4 °C.

On to GGTTACGAAAGTATTACC ((((((....)))..))), for which the folding enthalpy in data set [1] is -15.2 kcal/mol. Moreover, the Tm in data set [2] stood at 29.6 °C.

Regarding GGTTACGGAAACATAACC (((((.(....).))))), the folding enthalpy in data set [1] is -17 kcal/mol. Further, the Tm in data set [2] is 35.8 °C.

With GGTTACGGAAACGTAGCC ((.((((....)))).)), in data set [1], the folding enthalpy was -28.6 kcal/mol. Moreover, the Tm in data set [2] came to 51.7 °C.

GGTTACGGAAACGTAGTC (..((((....))))..): the folding enthalpy in data set [1] was -12.7 kcal/mol. For the same sequence, in data set [2], the Tm turned out to be 25.7 °C.

With GGTTAGCGAAAGCTTACC (((.(((....))).))), in data set [1], the folding enthalpy is -23.2 kcal/mol. In addition, the Tm in data set [2] came to 52 °C.

GGTTAGGGAAACCTGATC (.(.(((....))).).): the folding enthalpy in data set [1] is -11.7 kcal/mol. Besides, the Tm in data set [2] was 31 °C.

The values are drawn from the array DNA melting data of Ke et al. (doi:10.1101/2024.01.08.574731).
